Results as given in ChEMBL document CHEMBL1157638, “Fluorescent epigenetic small molecule induces expression of the tumor suppressor ras-association domain family 1A and inhibits human prostate xenograft” (J Med Chem, 2010).
The source made the active and inactive calls. No cut-off for these calls is given here.

Assays:
[1] = tested on: PC-3; assay: Growth inhibition of human PC3 cells after 24 hrs by trypan blue exclusion method; format: functional; settings: PC-3, 24 h
In short: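 PC-3 cells grown in phenol red-free IMEM with 10% FBS, 2 mM glutamine and penicillin/streptomycin at 37 °C, 5% CO2. Seeded in triplicate at 1.5 × 10⁴ cells/well. After 24 h, treated with DMSO vehicle or 1, 5, 15, 30 or 60 μM compound for 24 h. Cells trypsinized, stained with 0.4% trypan blue, and live and dead cells counted by hemocytometer. Mean ± SEM of three independent observations.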

[2] = tested on: PC-3; assay: Increase in RASSF1A gene expression in human PC3 cells at 15 uM after 3 days hrs by RT-PCR; format: functional
In short: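 PC-3 cells incubated 3 days with compound, then RNA extracted with TRIzol. 500 ng total RNA reverse-transcribed with random hexamers. RASSF1A amplified with previously described primers and conditions. Products run on 1.5% agarose and stained with ethidium bromide. Bands quantified by densitometry against untreated cells, with RASSF1A re-expression from the reference alkaloid set to 100%.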

[3] = tested on: PC-3; assay: […] in RASSF1A gene expression in human PC3 cells at 15 uM after 3 days hrs by RT-PCR; format: functional, cell-based
[4] = target: DNA (cytosine-5)-methyltransferase 1 (Homo sapiens) (UniProt P26358); assay: Inhibition of DNA methyltransferase activity in human PC3 cells at 15 uM after 3 days; format: cell-based; settings: PC-3
In short: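 PC-3 cells in complete growth medium treated 3 days with compound, then harvested. Nuclear extracts prepared by kit protocol, and DNMT activity measured with a commercial DNMT activity kit against untreated cells. Mean of three independent experiments ± SEM.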

[5] = tested on: PC-3; assay: Decrease in DNA synthesis in human PC3 cells at 5 uM after 24 hrs by BrdU incorporation assay; format: functional, cell-based
In short: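 PC-3 cells were seeded at 2 × 10⁴ cells/well and exposed to 5 μM compound or DMSO for 24 h. BrdU incorporation was read by chemiluminescent cell proliferation ELISA on a luminometer. Background without anti-BrdU-peroxidase was subtracted and values were normalized to untreated control. Values are mean ± SEM.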

Chain of DNA (cytosine-5)-methyltransferase 1 (Homo sapiens) (P26358 whole entry): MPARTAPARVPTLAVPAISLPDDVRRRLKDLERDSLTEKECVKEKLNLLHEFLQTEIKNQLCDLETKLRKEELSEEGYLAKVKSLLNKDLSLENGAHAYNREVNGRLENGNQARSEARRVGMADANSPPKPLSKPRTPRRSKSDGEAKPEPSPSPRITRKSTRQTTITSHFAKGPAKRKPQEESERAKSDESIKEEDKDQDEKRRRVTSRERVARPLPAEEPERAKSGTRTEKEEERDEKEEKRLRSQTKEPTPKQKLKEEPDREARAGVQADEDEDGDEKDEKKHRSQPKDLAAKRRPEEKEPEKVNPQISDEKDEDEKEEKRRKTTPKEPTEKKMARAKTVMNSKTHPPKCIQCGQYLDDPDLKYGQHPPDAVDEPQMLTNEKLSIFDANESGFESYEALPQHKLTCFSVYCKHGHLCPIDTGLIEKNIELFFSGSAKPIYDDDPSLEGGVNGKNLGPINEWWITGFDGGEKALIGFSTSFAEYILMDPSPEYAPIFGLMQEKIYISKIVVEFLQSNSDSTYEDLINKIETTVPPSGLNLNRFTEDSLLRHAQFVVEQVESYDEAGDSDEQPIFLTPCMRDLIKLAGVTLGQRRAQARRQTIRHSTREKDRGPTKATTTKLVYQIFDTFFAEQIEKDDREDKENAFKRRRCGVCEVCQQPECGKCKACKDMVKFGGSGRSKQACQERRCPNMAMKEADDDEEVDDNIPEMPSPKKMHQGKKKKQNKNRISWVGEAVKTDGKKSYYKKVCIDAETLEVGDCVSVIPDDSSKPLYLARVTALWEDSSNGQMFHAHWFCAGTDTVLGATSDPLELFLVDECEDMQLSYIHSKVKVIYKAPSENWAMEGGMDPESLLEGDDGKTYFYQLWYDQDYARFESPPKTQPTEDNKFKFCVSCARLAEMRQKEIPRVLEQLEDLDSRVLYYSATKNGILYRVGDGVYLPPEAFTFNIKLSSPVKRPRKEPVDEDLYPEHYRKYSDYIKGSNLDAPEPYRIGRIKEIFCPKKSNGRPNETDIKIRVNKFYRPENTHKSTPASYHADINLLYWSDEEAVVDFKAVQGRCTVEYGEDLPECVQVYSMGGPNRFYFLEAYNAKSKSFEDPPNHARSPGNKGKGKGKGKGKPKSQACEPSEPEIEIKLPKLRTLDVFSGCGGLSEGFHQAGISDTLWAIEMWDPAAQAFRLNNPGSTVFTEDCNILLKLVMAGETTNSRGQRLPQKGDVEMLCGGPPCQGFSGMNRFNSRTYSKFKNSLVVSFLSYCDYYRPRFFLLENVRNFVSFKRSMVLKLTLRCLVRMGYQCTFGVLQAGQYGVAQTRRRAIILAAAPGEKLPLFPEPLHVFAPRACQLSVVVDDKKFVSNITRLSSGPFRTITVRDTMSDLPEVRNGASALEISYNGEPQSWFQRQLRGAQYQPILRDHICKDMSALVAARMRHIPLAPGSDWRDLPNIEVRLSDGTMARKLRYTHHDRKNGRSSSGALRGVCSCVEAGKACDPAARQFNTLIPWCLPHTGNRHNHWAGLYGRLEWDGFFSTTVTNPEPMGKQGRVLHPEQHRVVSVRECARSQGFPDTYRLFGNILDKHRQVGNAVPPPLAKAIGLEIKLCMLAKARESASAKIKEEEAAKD

Structure (SMILES): COc1ccc2c(c1)[nH]c1cc(OS(=O)(=O)c3cccc4c(N(C)C)cccc34)c(C)cc12
- GI50 [1]: 22.9 µM
- Activity [2]: inactive
- Activity [3]: inactive

Structure (SMILES): COc1ccc2c(c1)[nH]c1c(C)c(O)ccc12
- GI50 [1]: 18.7 µM
- Activity [4]: Active

Structure (SMILES): COc1ccc2c(c1)[nH]c1cc(OCc3ccccc3)c(C)cc12
- GI50 [1]: 48.9 µM
- Activity [2]: inactive
- Activity [3]: inactive

Structure (SMILES): COc1ccc2c(c1)[nH]c1cc(O)c(C)cc12
- GI50 [1]: 15.3 µM
- Activity [5]: Active
- Activity [4]: Active

Structure (SMILES): COc1ccc2c(c1)[nH]c1c(C)c(OCc3ccccc3)ccc12
- GI50 [1]: 17.6 µM
- Activity [5]: Active
- Activity [2]: 50%
- Activity [4]: Active
